What was measured:
[1] = (§1) Toxicity in BALB/c mouse infected with Trypanosoma cruzi MHOM/Pe/2011/Arequipa;DTU 5 bloodstream trypomastigote assessed as increase in serum aspartate aminotransferase level in acute phase at 20 mg/kg/day, po administered for 5 consecutive days starting from day 8 post infection and measured on day 100 post infection by biochemical analysis relative to control; assay type: organism-based; conditions: in vivo
[2] = as §1, with “lactate dehydrogenase” for “aspartate aminotransferase”; assay type: organism-based; conditions: in vivo
[3] = as §1, with “in chronic” for “in acute”, “day 70” for “day 8”, “measured at” for “measured on”, “day 76” for “day 100”, “infection” for “infection by biochemical analysis”; assay type: organism-based; conditions: in vivo
[4] = Mutagenecity against Salmonella typhimurium TA 100 assessed as number of colonies at 7.4 ug/plate in absence of Sprague-Dawley rat S9 with metabolic activation measured after 48 hrs by Ames test (reference value: 35.7 +/- 0.6); assay type: toxicity; conditions: salmonella enterica subsp. enterica serovar typhimurium, s9, 48 h
Trypanosoma cruzi [5] = experiment: Antitrypanosomal activity against Trypanosoma cruzi MHOM/Pe/2011/Arequipa;DTU 5 epimastigote assessed as effect on parasite glycolytic pathway by measuring increase in succinate excretion at IC50 after 72 hrs by H NMR method relative to control; assay type: functional
Procedure, shortened: (§2)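 Cells were spun at 800 × g for 10 min and culture supernatants analysed by 1H NMR. Catabolite peaks were expressed as % variation versus untreated parasites.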

[6] = as §1, with “bloodstream trypomastigotes” for “bloodstream trypomastigote”, “as decrease” for “as increase”, “measured at” for “measured on”, “day 14” for “day 100”; assay type: organism-based; set-up: scale not given: the % may be the effect or the level left; conditions: in vivo
[7] = Mutagenecity against Salmonella typhimurium TA97a assessed as number of colonies at 66.7 ug/plate in presence of Sprague-Dawley rat S9 with metabolic activation measured after 48 hrs by Ames test (reference value: 55 +/- 7.1); assay type: toxicity, subcellular; conditions: salmonella enterica subsp. enterica serovar typhimurium, s9, 48 h
[8] = Mutagenecity against Salmonella typhimurium TA 102 assessed as number of colonies at 66.7 ug/plate in presence of Sprague-Dawley rat S9 with metabolic activation measured after 48 hrs by Ames test (reference value: 72 +/- 1); assay type: toxicity, subcellular; conditions: salmonella enterica subsp. enterica serovar typhimurium, s9, 48 h
[9] = Mutagenecity against Salmonella typhimurium TA 100 assessed as number of colonies at 22.2 ug/plate in presence of Sprague-Dawley rat S9 with metabolic activation e measured after 48 hrs by Ames test (reference value: 47.3 +/- 5.7); assay type: toxicity, subcellular; conditions: salmonella enterica subsp. enterica serovar typhimurium, s9, 48 h
[10] = (§3) Toxicity in BALB/c mouse infected with Trypanosoma cruzi MHOM/Pe/2011/Arequipa;DTU 5 bloodstream trypomastigote assessed as change in serum uric acid level in chronic phase at 20 mg/kg/day, po administered for 5 consecutive days starting from day 70 post infection measured on day 100 post infection relative to control; assay type: organism-based; conditions: in vivo
[11] = Mutagenecity against Salmonella typhimurium TA 100 assessed as number of colonies at 7.4 ug/plate in presence of Sprague-Dawley rat S9 with metabolic activation measured after 48 hrs by Ames test (reference value: 47.3 +/- 5.7); assay type: toxicity, subcellular; conditions: salmonella enterica subsp. enterica serovar typhimurium, s9, 48 h
[12] = Mutagenecity against Salmonella typhimurium TA97a assessed as number of colonies at 7.4 ug/plate in absence of Sprague-Dawley rat S9 with metabolic activation measured after 48 hrs by Ames test ( Rvb = 37 +/- 6.5); assay type: toxicity; conditions: salmonella enterica subsp. enterica serovar typhimurium, s9, 48 h
[13] = as §1, with “alanine” for “aspartate”; assay type: organism-based; conditions: in vivo
[14] = as §1, with “change” for “increase”, “uric acid” for “aspartate aminotransferase”; assay type: organism-based; conditions: in vivo
[15] = Mutagenecity against Salmonella typhimurium TA98 assessed as number of colonies at 7.4 ug/plate in presence of Sprague-Dawley rat S9 measured after 48 hrs by Ames test (reference value: 4 +/- 2); assay type: toxicity, subcellular; conditions: salmonella enterica subsp. enterica serovar typhimurium, s9, 48 h
[16] = Mutagenecity against Salmonella typhimurium TA98 assessed as number of colonies at 66.7 ug/plate in absence of Sprague-Dawley rat S9 measured after 48 hrs by Ames test (reference value: 3 +/- 2.6); assay type: toxicity; conditions: salmonella enterica subsp. enterica serovar typhimurium, s9, 48 h
[17] = Mutagenecity against Salmonella typhimurium TA97a assessed as number of colonies at 200 ug/plate in presence of Sprague-Dawley rat S9 with metabolic activation measured after 48 hrs by Ames test (reference value: 55 +/- 7.1); assay type: toxicity, subcellular; conditions: salmonella enterica subsp. enterica serovar typhimurium, s9, 48 h
[18] = Mutagenecity against Salmonella typhimurium TA1535 assessed as number of colonies at 7.4 ug/plate in absence of Sprague-Dawley rat S9 measured after 48 hrs by Ames test (reference value: 13.3 +/- 2.5); assay type: toxicity; conditions: salmonella enterica subsp. enterica serovar typhimurium, s9, 48 h
Trypanosoma cruzi [19] = experiment: Antitrypanosomal activity against Trypanosoma cruzi MHOM/Pe/2011/Arequipa;DTU 5 epimastigote assessed as effect on parasite glycolytic pathway by measuring increase in pyruvate excretion at IC50 after 72 hrs by H NMR method relative to control; assay type: functional; procedure, shortened: as §2
Trypanosoma cruzi [20] = experiment: Antitrypanosomal activity against Trypanosoma cruzi MHOM/Pe/2011/Arequipa;DTU 5 bloodstream trypomastigotes infected in BALB/c mouse assessed as decrease in splenomegaly in acute phase at 20 mg/kg/day, po administered for 5 consecutive days starting from day 8 post infection relative to untreated control; assay type: functional; set-up: scale not given: the % may be the effect or the level left
Procedure, shortened: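 Female BALB/c mice (three per group) were infected i.p. with 5 × 10^5 Arequipa trypomastigotes and dosed orally at 20 mg/kg/day for 5 days in 5% DMSO/0.5% HPMC. Controls were uninfected and vehicle-only groups. At the end of the experiment spleens were weighed and expressed as % of body weight.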

[21] = Mutagenecity against Salmonella typhimurium TA98 assessed as number of colonies at 22.2 ug/plate in presence of Sprague-Dawley rat S9 measured after 48 hrs by Ames test (reference value: 4 +/- 2); assay type: toxicity, subcellular; conditions: salmonella enterica subsp. enterica serovar typhimurium, s9, 48 h
[22] = Mutagenecity against Salmonella typhimurium TA98 assessed as number of colonies at 7.4 ug/plate in absence of Sprague-Dawley rat S9 measured after 48 hrs by Ames test (reference value: 3 +/- 2.6); assay type: toxicity; conditions: salmonella enterica subsp. enterica serovar typhimurium, s9, 48 h
[23] = Mutagenecity against Salmonella typhimurium TA 100 assessed as number of colonies at 22.2 ug/plate in absence of Sprague-Dawley rat S9 with metabolic activation ug/plate measured after 48 hrs by Ames test (reference value: 35.7 +/- 0.6); assay type: toxicity; conditions: salmonella enterica subsp. enterica serovar typhimurium, s9, 48 h
[24] = Mutagenecity against Salmonella typhimurium TA 102 assessed as number of colonies at 66.7 ug/plate in absence of Sprague-Dawley rat S9 with metabolic activation measured after 48 hrs by Ames test (reference value: 78.7 +/- 7.8); assay type: toxicity; conditions: salmonella enterica subsp. enterica serovar typhimurium, s9, 48 h
[25] = Genotoxicity in Salmonella typhimurium TA1535 harboring pSK1002 assessed as survival at 0.5 mg/ml in absence of Sprague-Dawley rat liver S9 fraction metabolic activation by SOS/umu assay relative to control; assay type: toxicity; conditions: salmonella enterica subsp. enterica serovar typhimurium, read-out: Survival
Procedure, shortened: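 Survival of S. typhimurium TA1535/pSK1002 exposed to a range of compound concentrations with or without S9 mix in 96-well format. Survival percentage measured as the cytotoxicity arm of the SOS/umu test. Concentrations with survival ≥80% are counted as non-cytotoxic.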

Trypanosoma cruzi [26] = experiment: Antitrypanosomal activity against Trypanosoma cruzi MHOM/Pe/2011/Arequipa;DTU 5 epimastigote assessed as effect on parasite glycolytic pathway by measuring decrease in succinate excretion at IC50 after 72 hrs by H NMR method relative to control; assay type: functional; set-up: scale not given: the % may be the effect or the level left; procedure, shortened: as §2
[27] = as §3, with “urea” for “uric acid”; assay type: organism-based; conditions: in vivo

With O=C(Cn1ccnc1[N+](=O)[O-])NCc1ccccc1 [BENZNIDAZOLE] the Activity [1] was “<= 10%”, the Activity [2] was “<= 10%” and the Activity [3] was “<= 10%”.

For O=C(CCN1CCN(c2ccc(Cl)cc2)CC1)c1ccc(O)cc1, the Activity [4] was 32.3, the Activity (Trypanosoma cruzi [5]) was 34% and the Activity [6] was “<= 10%”. It also gave an Activity [7] of 44, an Activity [8] of 72.3 and an Activity [9] of 47.3. The Activity [10] was over 10%, the Activity [11] was 44.7 and the Activity [12] was 34.4. The Activity [13] was “<= 20%”, the Activity [14] was over 10% and the Activity [15] was 6. It also gave an Activity [16] of 4, an Activity [17] of 41 and an Activity [18] of 2.3. For the same molecule, the Activity (Trypanosoma cruzi [19]) was 36%, the Activity (Trypanosoma cruzi [20]) was 44% and the Activity [21] was 4. The Activity [22] was 4, the Activity [23] was 34.3 and the Activity [24] was 73.3.

Molecule O=C(CCN1CCN(c2ccc(C(F)(F)F)cc2)CC1)c1ccc(O)cc1 has a viability at 0.5 mg/ml [25] of 155%, an Activity (Trypanosoma cruzi [26]) of 80% and an Activity [27] of over 10%.

Reference: ChEMBL document CHEMBL4402517, “Rational modification of Mannich base-type derivatives as novel antichagasic compounds: Synthesis, in vitro and in vivo evaluation” (Bioorg Med Chem, 2019)
